Reference: ChEMBL document CHEMBL4390647, “Efficient click chemistry towards novel 1H-1,2,3-triazole-tethered 4H-chromene-d-glucose conjugates: Design, synthesis and evaluation of in vitro antibacterial, MRSA and antifungal activities” (Eur J Med Chem, 2019)
≈ marks a conversion by molar mass, not a printed value.

Key:
Candida albicans [1] = test: Antifungal activity against Candida albicans NCIM3471 by standard agar method; format: functional
Aspergillus niger [2] = test: Antifungal activity against Aspergillus niger NCIM1196 by standard agar method; format: functional
[3] = Antioxidant activity assessed as DPPH radical scavenging activity measured after 30 mins by spectrophotometric method; format: functional
Staphylococcus aureus [4] = test: Antibacterial activity against Staphylococcus aureus MRSA198 clinical isolate-1 measured after 18 to 20 hrs by microbroth dilution method; format: functional; conditions: MRSA198 isolate-1
[5] = Cytotoxicity against mouse RAW264.7 cells assessed as growth inhibition at 50 ug/mL after 120 hrs by MTT assay relative to control; format: cell-based; conditions: read-out: GI
How it was run: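 RAW 264.7 mouse macrophages were seeded at 25,000 cells/well and left to attach overnight. Compound in DMSO was added from a 200× concentrate, in duplicate wells, to a 50 μg/mL test level; DMSO served as control. Exposure 120 h at 37°C in 5% CO₂. MTT (4 mg/mL in PBS) was added for 4 h, formazan dissolved in DMSO, and absorbance read at 560 nm. Viability expressed as % of untreated cells, mean ± SE of at least three independent experiments.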

Pseudomonas aeruginosa = test: Antibacterial activity against Pseudomonas aeruginosa […] measured after 18 to 20 hrs by microbroth dilution method; format: functional
How it was run: (§1)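 Inoculum from a 4–6-h broth adjusted to 0.5 McFarland, final 5 × 10⁵ CFU/mL. Incubation at 35°C for 18–20 h. MIC taken as the lowest concentration giving complete inhibition of visible growth; three experiments.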

Staphylococcus aureus [6] = test: Antibacterial activity against Staphylococcus aureus MRSA198 clinical isolate-2 measured after 18 to 20 hrs by microbroth dilution method; format: functional; conditions: MRSA198 isolate-2
Candida albicans [7] = test: Antifungal activity against Candida albicans ATCC 7754 after 72 hrs by agar dilution method; format: functional; conditions: ATCC 7754, 72 h
How it was run: (§2)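 Agar dilution on Sabouraud dextrose agar, with compounds at […] to 0.78 μM in twofold steps. Fungal suspensions at 10 CFU/mL as printed were applied to the compound-containing plates. Incubation at 35°C; MIC read after 72 h. Three experiments.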

Saccharomyces cerevisiae = test: Antifungal activity against Saccharomyces cerevisiae SH 20 after 72 hrs by agar dilution method; format: functional; conditions: SH 20, 72 h; how it was run: as §2
Bacillus subtilis = test: Antibacterial activity against Bacillus subtilis ATCC 11774 after 18 to 20 hrs by microbroth dilution method; format: functional; how it was run: as §1
Staphylococcus aureus [8] = test: Antibacterial activity against Staphylococcus aureus ATCC 11632 after 18 to 20 hrs by microbroth dilution method; format: functional; how it was run: as §1
Aspergillus niger [9] = test: Antifungal activity against Aspergillus niger ATCC 439 measured after 72 hrs by agar dilution method; format: functional; conditions: ATCC 439, 72 h; how it was run: as §2
Staphylococcus aureus [10] = test: Antibacterial activity against Staphylococcus aureus MRSA198 clinical isolate-3 measured after 18 to 20 hrs by microbroth dilution method; format: functional; conditions: MRSA198 isolate-3
Escherichia coli = test: Antibacterial activity against Escherichia coli ATCC 25922 measured after 18 to 20 hrs by microbroth dilution method; format: functional; how it was run: as §1
Salmonella typhimurium = test: Antibacterial activity against Salmonella typhimurium ATCC 14028 measured after 18 to 20 hrs by microbroth dilution method; format: functional, Salmonella enterica subsp. enterica serovar Typhimurium; conditions: Salmonella enterica; how it was run: as §1
[11] = system: Staphylococcus epidermidis; test: Antibacterial activity against Staphylococcus epidermidis ATCC 12228 after 18 to 20 hrs by microbroth dilution method; format: functional; how it was run: as §1
Aspergillus flavus [12] = test: Antifungal activity against Aspergillus flavus ATCC 204304 measured after 72 hrs by agar dilution method; format: functional; conditions: ATCC 204304, 72 h; how it was run: as §2
Klebsiella pneumoniae = test: Antibacterial activity against measured after Klebsiella pneumoniae ATCC 4352 measured after 18 to 20 hrs by microbroth dilution method; format: functional; how it was run: as §1
Candida albicans [13] = test: Antifungal activity against Candida albicans ATCC 1912 after 24 to 48 hrs by broth microdilution method; format: functional
Candida albicans [14] = test: Antifungal activity against Candida albicans ATCC 1905 after 24 to 48 hrs by broth microdilution method; format: functional
Candida albicans [15] = test: Antifungal activity against Candida albicans SUCC 625 after 24 to 48 hrs by broth microdilution method; format: functional
Candida albicans [16] = test: Antifungal activity against Candida albicans SUCC 2303 after 24 to 48 hrs by broth microdilution method; format: functional
Aspergillus flavus [17] = test: Antifungal activity against Aspergillus flavus ATCC 64025 after 24 to 48 hrs by broth microdilution method; format: functional

Row | SMILES | MIC (Staphylococcus aureus [4]) [µM] | inhibition at 120 h, 50 ug/mL [5] [%] | MIC (Pseudomonas aeruginosa) [µM] | MIC (Staphylococcus aureus [6]) [µM] | MIC (Candida albicans [7]) [µM] | MIC (Saccharomyces cerevisiae) [µM] | MIC (Bacillus subtilis) [µM] | MIC (Staphylococcus aureus [8]) [µM] | MIC (Aspergillus niger [9]) [µM] | MIC (Staphylococcus aureus [10]) [µM] | MIC (Escherichia coli) [µM] | MIC (Salmonella typhimurium) [µM] | MIC [11] [µM] | MIC (Aspergillus flavus [12]) [µM] | MIC (Klebsiella pneumoniae) [µM] | further results
1 | CCOC(=O)c1cc2ccc(OCc3cn(Cc4ccc(F)cc4)nn3)cc2oc1=O |  |  |  |  |  |  |  |  |  |  |  |  |  |  |  | MIC (Candida albicans [1]): 12.5 µg/mL (≈ 29.5 µM); MIC (Aspergillus niger [2]): 25 µg/mL (≈ 59 µM)
2 | Cc1cc(C(C)(C)C)c(O)c(C(C)(C)C)c1 [BUTYLATED HYDROXYTOLUENE] |  |  |  |  |  |  |  |  |  |  |  |  |  |  |  | IC50 [3]: 16.47 µg/mL (≈ 74.7 µM)
3 | CC(=O)OC[C@H]1O[C@@H](n2cc(COc3ccc4c(c3)OC(N)=C(C#N)C4c3ccccc3)nn2)[C@H](OC(C)=O)[C@@H](OC(C)=O)[C@@H]1OC(C)=O (some centres undefined) | 400 (≈ 270 µg/mL) | 22.9 | 200 (≈ 135 µg/mL) | 400 (≈ 270 µg/mL) | 100 (≈ 67.6 µg/mL) | 12.5 (≈ 8.45 µg/mL) | 400 (≈ 270 µg/mL) | 200 (≈ 135 µg/mL) | 6.25 (≈ 4.22 µg/mL) | 200 (≈ 135 µg/mL) | 400 (≈ 270 µg/mL) | 3.12 (≈ 2.11 µg/mL) | 25 (≈ 16.9 µg/mL) | 100 (≈ 67.6 µg/mL) | 400 (≈ 270 µg/mL) | 
4 | CCOC(=O)c1cc2ccc(OCc3cn(Cc4ccc([N+](=O)[O-])cc4)nn3)cc2oc1=O |  |  |  |  |  |  |  |  |  |  |  |  |  |  |  | IC50 [3]: 15 µg/mL (≈ 33.3 µM)
5 | COc1ccc(C2C(C#N)=C(N)Oc3cc(OCc4cn([C@@H]5O[C@H](COC(C)=O)[C@@H](OC(C)=O)[C@H](OC(C)=O)[C@H]5OC(C)=O)nn4)ccc32)cc1OC (some centres undefined) | 25 (≈ 18.4 µg/mL) | 21.9 | 12.5 (≈ 9.2 µg/mL) | 50 (≈ 36.8 µg/mL) | 6.25 (≈ 4.6 µg/mL) | 25 (≈ 18.4 µg/mL) | 25 (≈ 18.4 µg/mL) | 25 (≈ 18.4 µg/mL) | 200 (≈ 147 µg/mL) | 50 (≈ 36.8 µg/mL) | 6.25 (≈ 4.6 µg/mL) | 400 (≈ 294 µg/mL) | 1.56 (≈ 1.15 µg/mL) | 3.12 (≈ 2.3 µg/mL) | 25 (≈ 18.4 µg/mL) | 
6 | CC(=O)OC[C@H]1O[C@@H](n2cc(COc3ccc4c(c3)OC(N)=C(C#N)C4c3ccc(Br)cc3)nn2)[C@H](OC(C)=O)[C@@H](OC(C)=O)[C@@H]1OC(C)=O (some centres undefined) | 12.5 (≈ 9.43 µg/mL) | 25.3 | 25 (≈ 18.9 µg/mL) | 12.5 (≈ 9.43 µg/mL) | 3.12 (≈ 2.35 µg/mL) | 1.56 (≈ 1.18 µg/mL) | 200 (≈ 151 µg/mL) | 25 (≈ 18.9 µg/mL) | 3.12 (≈ 2.35 µg/mL) | 12.5 (≈ 9.43 µg/mL) | 100 (≈ 75.5 µg/mL) | 200 (≈ 151 µg/mL) | 100 (≈ 75.5 µg/mL) | 200 (≈ 151 µg/mL) | 200 (≈ 151 µg/mL) | 
7 | COc1cccc(C2C(C#N)=C(N)Oc3cc(OCc4cn([C@@H]5O[C@H](COC(C)=O)[C@@H](OC(C)=O)[C@H](OC(C)=O)[C@H]5OC(C)=O)nn4)ccc32)c1OC (some centres undefined) | 12.5 (≈ 9.2 µg/mL) | 31.1 | 12.5 (≈ 9.2 µg/mL) | 12.5 (≈ 9.2 µg/mL) | 100 (≈ 73.6 µg/mL) | 200 (≈ 147 µg/mL) | 12.5 (≈ 9.2 µg/mL) | 12.5 (≈ 9.2 µg/mL) | 25 (≈ 18.4 µg/mL) | 12.5 (≈ 9.2 µg/mL) | 200 (≈ 147 µg/mL) | 12.5 (≈ 9.2 µg/mL) | 25 (≈ 18.4 µg/mL) | 25 (≈ 18.4 µg/mL) | 25 (≈ 18.4 µg/mL) | 
8 | OC(Cn1cncn1)(Cn1cncn1)c1ccc(F)cc1F [FLUCONAZOLE] |  |  |  |  | 0.78 (≈ 0.239 µg/mL) | 0.78 (≈ 0.239 µg/mL) |  |  | 1.56 (≈ 0.478 µg/mL) |  |  |  |  | 0.78 (≈ 0.239 µg/mL) |  | MIC (Candida albicans [1]): 12.5 µg/mL (≈ 40.8 µM); MIC (Aspergillus niger [2]): 12.5 µg/mL (≈ 40.8 µM)
9 | COc1ccccc1C1C(C#N)=C(N)Oc2cc(OCc3cn([C@@H]4O[C@H](COC(C)=O)[C@@H](OC(C)=O)[C@H](OC(C)=O)[C@H]4OC(C)=O)nn3)ccc21 (some centres undefined) | 400 (≈ 282 µg/mL) | 22.1 | 3.12 (≈ 2.2 µg/mL) | 400 (≈ 282 µg/mL) | 200 (≈ 141 µg/mL) | 100 (≈ 70.6 µg/mL) |  | 50 (≈ 35.3 µg/mL) | 1.56 (≈ 1.1 µg/mL) | 200 (≈ 141 µg/mL) | 400 (≈ 282 µg/mL) | 6.25 (≈ 4.41 µg/mL) | 6.25 (≈ 4.41 µg/mL) | 400 (≈ 282 µg/mL) | 3.12 (≈ 2.2 µg/mL) | 
10 | CC(=O)OC[C@H]1O[C@@H](n2cc(COc3ccc4c(c3)OC(N)=C(C#N)C4c3ccc(Cl)cc3)nn2)[C@H](OC(C)=O)[C@@H](OC(C)=O)[C@@H]1OC(C)=O (some centres undefined) | 200 (≈ 142 µg/mL) | 25.1 | 3.12 (≈ 2.22 µg/mL) | 200 (≈ 142 µg/mL) | 6.25 (≈ 4.44 µg/mL) | 1.56 (≈ 1.11 µg/mL) | 400 (≈ 284 µg/mL) | 50 (≈ 35.5 µg/mL) | 50 (≈ 35.5 µg/mL) | 100 (≈ 71 µg/mL) | 1.56 (≈ 1.11 µg/mL) | 12.5 (≈ 8.88 µg/mL) | 200 (≈ 142 µg/mL) | 25 (≈ 17.8 µg/mL) | 12.5 (≈ 8.88 µg/mL) | 
11 | N#CC1=C(N)Oc2ccc3ccccc3c2C1c1ccccc1 (centres undefined) |  |  |  |  |  |  |  |  |  |  |  |  |  |  |  | MIC (Candida albicans [13]): > 1 µg/mL; MIC (Candida albicans [14]): > 1 µg/mL; MIC (Candida albicans [15]): > 1 µg/mL; MIC (Candida albicans [16]): > 1 µg/mL; MIC (Aspergillus flavus [17]): > 1 µg/mL
12 | CC(=O)OC[C@H]1O[C@@H](n2cc(COc3ccc4c(c3)OC(N)=C(C#N)C4c3cccc(Cl)c3)nn2)[C@H](OC(C)=O)[C@@H](OC(C)=O)[C@@H]1OC(C)=O (some centres undefined) | 3.12 (≈ 2.22 µg/mL) | 17.2 | 25 (≈ 17.8 µg/mL) | 6.25 (≈ 4.44 µg/mL) | 12.5 (≈ 8.88 µg/mL) | 3.12 (≈ 2.22 µg/mL) | 6.25 (≈ 4.44 µg/mL) | 1.56 (≈ 1.11 µg/mL) | 12.5 (≈ 8.88 µg/mL) | 1.56 (≈ 1.11 µg/mL) | 6.25 (≈ 4.44 µg/mL) | 6.25 (≈ 4.44 µg/mL) | 12.5 (≈ 8.88 µg/mL) | 200 (≈ 142 µg/mL) | 3.12 (≈ 2.22 µg/mL) | 
